Hits are enriched below; roughly 5.6% of the tested compounds scored in any of these assays.
MPTP inh = blocks calcium-induced mitochondrial swelling. isolated mouse mitochondria, Ca2+ swelling absorbance, 30 min. inhibition, % at 10 µM. hit rate 1.4% among 360,000;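 active = inhibition of 50% or more, scaled per plate between neutral and stimulator controls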;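 note: 0% = DMSO wells given calcium and 100% = 1 mM EGTA wells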
CHOP inhibitor = CHOP inhibition in unfolded protein response; CHO-K1 CHOP-promoter luciferase, tunicamycin-induced, 15-18 h; inhibition, % at 10 µM; hit rate 3.8% among 220,000;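 active = compounds that reduced the stress-induced luciferase reporter signal by more than about 70% of percent inhibition, limit read from the data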;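 note: 0% = tunicamycin plus vehicle and 100% = wells without tunicamycin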
aDG glyco up = alpha-DG glycosylation activation; hit rate 0.22% among 360,000; activation, % at 10 µM; Pro5-aDG cells, alpha-DG glycosylation AlphaScreen (IIH6); 0% Pro5, 100% B10-LARGE cell signal;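 active = activation of at least 8% versus controls, or a plate z-score of at least 8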;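 note: Pro5 are CHO cells carrying HIG-tagged alpha-DG that lacks glycosylation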
XBP1 UPR activ = activators of adaptive arm of unfolded protein response (XBP1) | hit rate 0.33% among 330,000 | CHO-XBP1 luciferase reporter, IRE1-XBP1 UPR activation, luminescence; percent of tunicamycin response, DMSO as zero | activation, % at 20 µM;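 active = versus positive control, 20 µM dose yields 30% or more activation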;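 note: 100% = tunicamycin at 10 µg/mL and 0% = DMSO only wells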
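assay system = CHO-XBP1 luciferase reporter cells | amount = 1000 cells/well | buffer or medium = F12 plus 10% FBS | compound dosing = single point, 20 µM final compound, 1% DMSO | incubation = 16-18 h cell attachment at 37 °C, then 6 h compound exposure | detection = Steady-Glo luminescence read | controls = tunicamycin 10 µg/mL and vehicle-only wells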
CHOP UPR activ = apoptotic UPR (CHOP) activation | activation, % at 10 µM | hit rate 0.34% among 330,000 | CHO-CHOP luciferase reporter, luminescence; percent of tunicamycin response over DMSO baseline;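 active = at 10 µM dose, activation of 40% or more, normalized to positive control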;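 note: 100% = tunicamycin at 10 µg/mL and 0% = DMSO alone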
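Material: CHO-CHOP cells, stable luciferase reporter of PERK-eIF2a-CHOP signalling; quantity: 500 reporter cells seeded per well; buffer or medium: F12 medium containing 10% fetal bovine serum; compound: one dose, 10 µM in 0.5% DMSO; incubation: 6 h compound treatment, 37 °C; measured by: Steady-Glo luciferase luminescence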
GRIN3A LBD mod = modulates the human NR3A ligand-binding domain | NR3A LBD differential scanning fluorimetry, Tm shift; 0% = protein alone, 100% = glycine-bound protein | Tm shift relative to glycine control, % at 25 µM | hit rate 2.5% among 340,000;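 active = melting temperature shift of at least 10% of the positive control shift, at one fixed dose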
MPTP counter = membrane potential counter-screen of mitochondrial pore inhibitors; shares compounds with MPTP inh; isolated mitochondria, Rhodamine 123 fluorescence; inhibition, % at 10 µM; hit rate 78% among 5,000; AID 624504; in the data active = inhibition above about 22%;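 note: 0% = DMSO vehicle and 100% = positive control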
* hit, by the source's call; · = not tested or not shown.

SMILES	MPTP inh	CHOP inhibitor	aDG glyco up	XBP1 UPR activ	CHOP UPR activ	GRIN3A LBD mod	MPTP counter
COc1ccc(NC(=O)COC(=O)CNS(=O)(=O)c2ccccc2)cc1OC	120*	-7	0	-1	1	-1	-3
Cc1cc(C)c2c(=O)n(CC(=O)NC3CCCC3)sc2n1	0	6	0	-2	4	5	·
COc1ccc(/C=N/NC(=O)c2cccc3ccccc23)c(OC)c1OC	-1	·	0	-3	1	-3	·
O=C(Nc1ccc(OC(F)(F)F)cc1)Nc1cccc([N+](=O)[O-])c1	75*	106*	-1	11	4	13*	64*
COCCCN1C(=O)C(=O)/C(=C(/O)c2ccc(S(=O)(=O)N3CCOCC3)cc2)C1c1cccc(Cl)c1 (stereo unspecified)	0	·	0	-5	-2	0	·
CS(=O)(=O)Nc1ccc2c(c1)[C@H]1C[C@H](CC(=O)NCc3cccc(F)c3)O[C@@H](CO)[C@H]1O2	4	·	0	·	·	·	·
Cc1ccccc1-n1nc2c(c1NC(=O)CC(C)C)CS(=O)C2 (stereo unspecified)	-2	·	0	-2	-1	1	·
OCC1NC[C@@H](O)C(O)[C@@H]1O (stereo partly specified)	·	16	·	·	·	·	·
O=C(CCCc1nc(-c2ccccc2)no1)Nc1cccnc1	1	4	3	1	0	2	·
Cc1nc2ccc(NC(=O)c3ccc(Cl)c(S(=O)(=O)N(C)c4ccccc4)c3)cc2s1	74*	55	5	6	-1	-2	69*
O=C(CNc1ccccc1)N/N=C/c1ccc2c(c1)OCO2	0	21	0	1	0	-1	·
COc1cc(NS(=O)(=O)c2ccc(-n3cccn3)cc2)cc(OC)c1	60*	·	0	·	·	·	71*
Cc1cc(Cl)nc(-n2nc(C)cc2C)n1	0	2	0	-3	4	-5	·
Cc1ccc(NC(=O)C2COc3ccccc3O2)cc1 (stereo unspecified)	0	·	0	-3	5	-2	·
COc1ccc(CN(C)C(=O)c2cccc(NS(=O)(=O)c3ccccc3)c2)cc1F	0	·	0	1	1	3	·
CC1CCN(c2cc(N3CCOCC3)c([N+](=O)[O-])cc2F)CC1	0	1	2	-2	-2	3	·
CC(C)c1ccc(NC(=O)CSc2nc3ncccc3[nH]2)cc1	4	·	0	-2	1	-1	·
CCCNC(=O)C1(C)CCCN(C(=O)c2cccc(C#N)c2)C1 (stereo unspecified)	-1	·	0	·	·	·	·
CC(C)C(=O)N1CCCC1(C)C(=O)Nc1ccc(-n2cccc2)cc1 (stereo unspecified)	-2	·	0	·	·	·	·
O=C(CCc1ccccc1)Nc1cc(Cl)ccc1O	68*	51	0	0	3	-4	81*
O=C(CCN1C(=O)/C(=C\c2cccs2)SC1=S)Nc1ccccn1	0	-8	0	-2	0	-9	·
O=C(Nc1ccc([N+](=O)[O-])cc1)N1CCCCC1	94*	-3	0	0	2	-2	93*
CCN(CC)S(=O)(=O)c1ccc(NC(=O)Nc2cccc(C(F)(F)F)c2)cc1	84*	55	-1	7	15	31*	74*
O=S(=O)(Nc1ccc(O)c(Sc2nc3ccccc3s2)c1)c1ccc(F)cc1	78*	18	0	-7	-2	9	55*
Cc1ccc(-n2ncc3c(SCC(=O)Nc4cc(C)on4)ncnc32)c(C)c1	0	42	0	-3	1	-1	·
O=C(NCc1csc2ccccc12)Nc1cc(Cl)cc(Cl)c1	86*	86*	0	1	1	21*	76*
Cc1ccc(NC(=O)NCc2ccncc2)cc1Cl	63*	0	0	3	7	-2	79*
CC(=O)N1CCN(C(=O)CCc2nc3ccccc3c(=O)[nH]2)CC1	-8	-8	0	-1	1	-1	·

High-throughput results from PubChem.
